Measurements as given in publication PMC10633881 (ACS Omega, 2023).
Residues, ends and D or L forms follow the SMILES beside them. No end group written: not given here.

Columns and labels:
K562 cells [1] = test: LDH leakage assay; type: cell-based, human; conditions: 10 μM peptide, 24 h, serum-free medium
Outline: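 K562 cells were seeded in 96-well plates for 24 h, then incubated 24 h with peptide in serum-free medium using a kit. Plates were spun at 400g for 5 min. Supernatant was mixed with LDH detection solution and shaken 30 min at room temperature, then read at 490 nm. Untreated wells = no leakage; LDH-releasing reagent = 100% leakage.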

[2] = system: cancer cells and murine fibroblasts; conditions: read-out: antiproliferative activity IC50 values; against cancer cells and murine fibroblasts; cited from earlier work
MCF-7 cells = test: Cell viability, CCK-8 method; type: cell-based, human; conditions: 10 μM peptide, 24 h, CCK8
Outline: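 MCF-7 cells (MEM, 10% FBS, 37 °C, 5% CO2) were seeded at 5×10^3 cells/well in 96-well plates. After 24 h, the medium was removed and replaced with MEM containing peptide. After 24 h at 37 °C, viability was read by CCK-8.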

K562 cells [3] = test: Cell viability, CCK-8 method; type: cell-based, human; conditions: 10 μM peptide, 24 h, CCK8
Outline: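 K562 cells (IMDM, 10% FBS, 37 °C, 5% CO2) were seeded at 5×10^3 cells/well in 96-well plates. After 24 h, IMDM containing peptide was added without removing the medium. After 24 h at 37 °C, viability was read by CCK-8.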

Serum stability assay = type: in vitro ADME; conditions: peptide solution (10 mM), 37 °C, supernatant analysed by RP-HPLC

Row | Molecule | LDH leakage (cell membrane destruction) (K562 cells [1]) | IC50 [2] [µM] | anticancer activity in the preliminary screening, compared with F1, MCF-7 cells (MCF-7 cells) | anticancer activity in the preliminary screening, compared with F1, K562 cells (K562 cells [3]) | peptide degraded after incubation in 10% serum for 1 h (Serum stability assay)
1 | FIGTLIPLALGALTKLFK-NH2 [F1, Figainin 1, reference compound] | destroyed cell membranes | 10.5 to 13.7 | – | – | –
2 | CCCCCCCCCC(=O)N[C@@H](Cc1ccccc1)C(=O)N[C@H](C(=O)NCC(=O)N[C@H](C(=O)N[C@@H](CC(C)C)C(=O)N[C@H](C(=O)N1CCC[C@H]1C(=O)N[C@@H](CC(C)C)C(=O)N[C@@H](C)C(=O)N[C@@H](CC(C)C)C(=O)NCC(=O)N[C@@H](C)C(=O)N[C@@H](CC(C)C)C(=O)N[C@H](C(=O)N[C@@H](CCCCN)C(=O)N[C@@H](CC(C)C)C(=O)N[C@@H](Cc1ccccc1)C(=O)N[C@@H](CCCCN)C(N)=O)[C@@H](C)O)[C@@H](C)CC)[C@@H](C)O)[C@@H](C)CC [A-10] (HELM PEPTIDE1{[CCCCCCCCCC(=O)[*:2]].F.I.G.T.L.I.P.L.A.L.G.A.L.T.K.L.F.K.[am]}$$$$V2.0) | stronger than that of F1 | – | strongest anticancer activity | strongest anticancer activity | hardly degraded
